Legend:
Brain [1] = experiment: Toxicity in mouse assessed as effect on iron level in brain per gram of organ at 0.4 mmol/kg, ip qd for 5 days; assay type: organism-based; details: in vivo, 120 h
Femur [2] = experiment: Detoxification activity against lead-induced toxicity in mouse assessed as reduction lead level in femurs per gram of organ at 0.4 mmol/kg, ip qd for 5 days measured 24 hrs last post dose by synchrotron X-ray fluorescence analysis; assay type: functional
How it was run: (§1)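 Lead-loaded mice were given normal saline vehicle (negative control) or test agent at 0.2, 0.4 or 0.6 mmol/kg. Lead was measured in liver, kidney, left femur and brain and reported as mean ± SD µg Pb/g organ against the NS group.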

Brain [3] = experiment: Detoxification activity against lead-induced toxicity in mouse assessed as reduction lead level in brain per gram of organ at 0.4 mmol/kg, ip qd for 5 days measured 24 hrs last post dose by synchrotron X-ray fluorescence analysis; assay type: functional; how it was run: as §1
Kidney [4] = experiment: Detoxification activity against lead-induced toxicity in mouse assessed as reduction lead level in kidney per gram of organ at 0.4 mmol/kg, ip qd for 5 days measured 24 hrs last post dose by synchrotron X-ray fluorescence analysis; assay type: functional; how it was run: as §1
Liver [5] = experiment: Detoxification activity against lead-induced toxicity in mouse assessed as reduction lead level in liver per gram of organ at 0.4 mmol/kg, ip qd for 5 days measured 24 hrs last post dose by synchrotron X-ray fluorescence analysis; assay type: functional; how it was run: as §1
[6] = Detoxification activity against lead-induced toxicity in mouse assessed as reduction lead level in feces at 0.4 mmol/kg, ip qd for 5 days measured 24 hrs last post dose by synchrotron X-ray fluorescence analysis; assay type: functional
How it was run: (§2)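 Lead-loaded mice were given normal saline vehicle, DL-penicillamine or NaDMS (positive controls), or test agent, each at 0.4 mmol/kg; n = 12 per group. Lead was measured in feces and urine and reported as mean ± SD µg Pb/g excrement against the NS group.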

[7] = Detoxification activity against lead-induced toxicity in mouse assessed as reduction lead level in urine at 0.4 mmol/kg, ip qd for 5 days measured 24 hrs last post dose by synchrotron X-ray fluorescence analysis; assay type: functional; how it was run: as §2
Femur [8] = experiment: Detoxification activity against lead-induced toxicity in mouse assessed as reduction lead level in femurs per gram of organ at 0.6 mmol/kg, ip qd for 5 days measured 24 hrs last post dose by synchrotron X-ray fluorescence analysis; assay type: functional; how it was run: as §1
Femur [9] = experiment: Detoxification activity against lead-induced toxicity in mouse assessed as reduction lead level in femurs per gram of organ at 0.2 mmol/kg, ip qd for 5 days measured 24 hrs last post dose by synchrotron X-ray fluorescence analysis; assay type: functional; how it was run: as §1
Brain [10] = experiment: Detoxification activity against lead-induced toxicity in mouse assessed as reduction lead level in brain per gram of organ at 0.6 mmol/kg, ip qd for 5 days measured 24 hrs last post dose by synchrotron X-ray fluorescence analysis; assay type: functional; how it was run: as §1
Brain [11] = experiment: Detoxification activity against lead-induced toxicity in mouse assessed as reduction lead level in brain per gram of organ at 0.2 mmol/kg, ip qd for 5 days measured 24 hrs last post dose by synchrotron X-ray fluorescence analysis; assay type: functional; how it was run: as §1
Kidney [12] = experiment: Detoxification activity against lead-induced toxicity in mouse assessed as reduction lead level in kidney per gram of organ at 0.6 mmol/kg, ip qd for 5 days measured 24 hrs last post dose by synchrotron X-ray fluorescence analysis; assay type: functional; how it was run: as §1
Kidney [13] = experiment: Detoxification activity against lead-induced toxicity in mouse assessed as reduction lead level in kidney per gram of organ at 0.2 mmol/kg, ip qd for 5 days measured 24 hrs last post dose by synchrotron X-ray fluorescence analysis; assay type: functional; how it was run: as §1
Liver [14] = experiment: Detoxification activity against lead-induced toxicity in mouse assessed as reduction lead level in liver per gram of organ at 0.6 mmol/kg, ip qd for 5 days measured 24 hrs last post dose by synchrotron X-ray fluorescence analysis; assay type: functional; how it was run: as §1
Liver [15] = experiment: Detoxification activity against lead-induced toxicity in mouse assessed as reduction lead level in liver per gram of organ at 0.2 mmol/kg, ip qd for 5 days measured 24 hrs last post dose by synchrotron X-ray fluorescence analysis; assay type: functional; how it was run: as §1
Brain [16] = experiment: Toxicity in mouse assessed as effect on copper level in brain per gram of organ at 0.4 mmol/kg, ip qd for 5 days; assay type: organism-based; details: in vivo, 120 h
Brain [17] = experiment: Toxicity in mouse assessed as effect on zinc level in brain per gram of organ at 0.4 mmol/kg, ip qd for 5 days; assay type: organism-based; details: in vivo, 120 h
Brain [18] = experiment: Toxicity in mouse assessed as effect on manganese level in brain per gram of organ at 0.4 mmol/kg, ip qd for 5 days; assay type: organism-based; details: in vivo, 120 h
Brain [19] = experiment: Toxicity in mouse assessed as effect on calcium level in brain per gram of organ at 0.4 mmol/kg, ip qd for 5 days; assay type: organism-based; details: in vivo, 120 h
Liver [20] = experiment: Toxicity in mouse assessed as effect on iron level in liver per gram of organ at 0.4 mmol/kg, ip qd for 5 days; assay type: organism-based; details: in vivo, 120 h
Liver [21] = experiment: Toxicity in mouse assessed as effect on copper level in liver per gram of organ at 0.4 mmol/kg, ip qd for 5 days; assay type: organism-based; details: in vivo, 120 h
Liver [22] = experiment: Toxicity in mouse assessed as effect on zinc level in liver per gram of organ at 0.4 mmol/kg, ip qd for 5 days; assay type: organism-based; details: in vivo, 120 h
Liver [23] = experiment: Toxicity in mouse assessed as effect on manganese level in liver per gram of organ at 0.4 mmol/kg, ip qd for 5 days; assay type: organism-based; details: in vivo, 120 h
Liver [24] = experiment: Toxicity in mouse assessed as effect on calcium level in liver per gram of organ at 0.4 mmol/kg, ip qd for 5 days; assay type: organism-based; details: in vivo, 120 h
Kidney [25] = experiment: Toxicity in mouse assessed as effect on iron level in kidney per gram of organ at 0.4 mmol/kg, ip qd for 5 days; assay type: organism-based; details: in vivo, 120 h
Kidney [26] = experiment: Toxicity in mouse assessed as effect on copper level in kidney per gram of organ at 0.4 mmol/kg, ip qd for 5 days; assay type: organism-based; details: in vivo, 120 h
Kidney [27] = experiment: Toxicity in mouse assessed as effect on zinc level in kidney per gram of organ at 0.4 mmol/kg, ip qd for 5 days; assay type: organism-based; details: in vivo, 120 h
Kidney [28] = experiment: Toxicity in mouse assessed as effect on manganese level in kidney per gram of organ at 0.4 mmol/kg, ip qd for 5 days; assay type: organism-based; details: in vivo, 120 h
Kidney [29] = experiment: Toxicity in mouse assessed as effect on calcium level in kidney per gram of organ at 0.4 mmol/kg, ip qd for 5 days; assay type: organism-based; details: in vivo, 120 h
Mus musculus = experiment: Toxicity in mouse assessed as change in bodyweight at 0.4 mmol/kg, ip qd for 5 days; assay type: organism-based; details: in vivo, 120 h
How it was run: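 Lead-loaded mice were given normal saline vehicle or test agent at 0.4 mmol/kg. Body weights were recorded and compared with the NS group to assess growth.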

[30] = Apparent permeability from apical to basolateral side of human Caco2 cells at 4 mM up to 120 mins by HPLC analysis; assay type: ADME, cell-based; details: Caco-2
How it was run: (§3)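 Permeability measured across Caco-2 cell monolayers.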

[31] = Apparent permeability from basolateral to apical side of human Caco2 cells at 4 mM up to 120 mins by HPLC analysis; assay type: ADME, cell-based; details: Caco-2; how it was run: as §3
Caco-2 = experiment: Efflux ratio of permeability […] in human Caco2 cells at 4 mM up to 120 mins by HPLC analysis; assay type: ADME, cell-based; details: caco-2, 2 h, 4000 µM; how it was run: as §3

Row | SMILES | Activity (Brain [1]) [µg/g] | Activity (Femur [2]) [µg/g] | Activity (Brain [3]) [µg/g] | Activity (Kidney [4]) [µg/g] | Activity (Liver [5]) [µg/g] | Activity [6] [µg/g] | Activity [7] [µg/g] | Activity (Brain [16]) [µg/g] | Activity (Brain [17]) [µg/g] | Activity (Brain [18]) [µg/g] | Activity (Brain [19]) [µg/g] | Activity (Liver [20]) [µg/g] | Activity (Liver [21]) [µg/g] | Activity (Liver [22]) [µg/g] | Activity (Liver [23]) [µg/g] | Activity (Liver [24]) [µg/g] | Activity (Kidney [25]) [µg/g] | Activity (Kidney [26]) [µg/g] | Activity (Kidney [27]) [µg/g] | Activity (Kidney [28]) [µg/g] | further results
1 | CC1(C)SC(C(=O)O)C(C(=O)N[C@@H](CC(=O)O)C(=O)O)S1 (stereo not given in full) | 56.37 | 11.1 | 1.22 | 7.09 | 3.82 | 4.8 | 2.83 | 2.4 | 34.8 | 0.78 | 68.28 | 154.86 | 3.61 | 37.69 | 1.35 | 59.89 | 93.98 | 3.53 | 27.89 | 1.32 | Activity (Femur [8]): 9.64 µg/g; Activity (Femur [9]): 17.21 µg/g; Activity (Brain [10]): 0.84 µg/g; Activity (Brain [11]): 1.69 µg/g; Activity (Kidney [12]): 5.9 µg/g; Activity (Kidney [13]): 7.68 µg/g; Activity (Liver [14]): 2.77 µg/g; Activity (Liver [15]): 5.81 µg/g; Activity (Kidney [29]): 76.47 µg/g; Activity (Mus musculus): 31.1 g
2 | CC1(C)SC(C(=O)O)C(C(=O)O)S1 (stereo not given) | 56.6 | 15.47 | 1.42 | 7.12 | 4.02 | 4.57 | 1.93 | 2.42 | 34.54 | 0.7 | 71.33 | 152.9 | 3.61 | 36.66 | 1.36 | 58.87 | 95.1 | 3.4 | 28 | 1.3 | Papp A→B at 2 h, 4000 µM [30]: 13.7 ×10⁻⁶ cm/s; Papp B→A at 2 h, 4000 µM [31]: 4.68 ×10⁻⁶ cm/s; Ratio (Caco-2): 2.91; Activity (Kidney [29]): 75.94 µg/g; Activity (Mus musculus): 29 g
3 | CC1(C)SC(C(=O)O)C(C(=O)N[C@@H](CC(N)=O)C(=O)O)S1 (stereo not given in full) | 57.5 | 16.62 | 0.58 | 7.06 | 3.99 | 4.71 | 2.12 | 2.58 | 34.95 | 0.69 | 71.3 | 153.07 | 3.74 | 37.92 | 1.38 | 60.41 | 94.84 | 3.72 | 28.13 | 1.42 | Papp A→B at 2 h, 4000 µM [30]: 16.6 ×10⁻⁶ cm/s; Papp B→A at 2 h, 4000 µM [31]: 5.15 ×10⁻⁶ cm/s; Ratio (Caco-2): 3.23; Activity (Kidney [29]): 76.36 µg/g; Activity (Mus musculus): 31.3 g
4 | CC[C@H](C)[C@H](NC(=O)C1SC(C)(C)SC1C(=O)O)C(=O)O (stereo not given in full) | 56.49 | 14.32 | 1.42 | 6.49 | 5 | 4.1 | 2.42 | 2.48 | 33 | 0.75 | 69 | 152.94 | 3.73 | 36.79 | 1.34 | 59.96 | 92.98 | 3.54 | 27.41 | 1.44 | Papp A→B at 2 h, 4000 µM [30]: 14.2 ×10⁻⁶ cm/s; Papp B→A at 2 h, 4000 µM [31]: 4.91 ×10⁻⁶ cm/s; Ratio (Caco-2): 2.9; Activity (Kidney [29]): 75.99 µg/g; Activity (Mus musculus): 30.6 g
